Assay results published in ChEMBL document CHEMBL3804768, “Structure-Activity Relationship Studies of Mitogen Activated Protein Kinase Interacting Kinase (MNK) 1 and 2 and BCR-ABL1 Inhibitors Targeting Chronic Myeloid Leukemic Cells” (J Med Chem, 2016).
Converted amounts (≈) assume the structure as drawn.

What was measured:
[1] = target: MAP kinase-interacting serine/threonine-protein kinase 1 (Homo sapiens, UniProt Q9BUB5); assay: Inhibition of N-terminal GST-tagged MNK1 kinase domain (37 to 341 residues) (unknown origin) expressed in Escherichia coli BL21(DE3) cells using JH3 peptide substrate preincubated for 10 mins followed by substrate addition measured after 60 mins by mobility shift assay
[2] = target: Bcr/Abl fusion protein (Homo sapiens, UniProt P00519); assay: Inhibition of BCR fused full length human recombinant N-terminal His-tagged ABL (2 to 1130 residues) expressed in baculovirus expression system using FL-peptide 2 substrate preincubated for 10 mins followed by substrate addition measured after 60 mins by mobility shift assay
[3] = target: MAP kinase-interacting serine/threonine-protein kinase 2 (Homo sapiens, UniProt Q9HBH9); assay: Inhibition of N-terminal GST-tagged MNK2 kinase domain (72 to 385 residues) (unknown origin) expressed in Escherichia coli BL21(DE3) cells using JH3 peptide substrate preincubated for 10 mins followed by substrate addition measured after 60 mins by mobility shift assay
[4] = target: MAP kinase-interacting serine/threonine-protein kinase 1/2 (Homo sapiens, UniProt Q9HBH9+Q9BUB5); assay: Inhibition of MNK1/MNK2 in human HeLa cells assessed as reduction in phosphorylation of eIF4E at Ser209 after 2 hrs by AlphaScreen SureFire assay; format: cell-based
In short: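 HeLa cells were grown in DMEM with 10% FBS and penicillin/streptomycin, seeded at 30,000 per well and left 24 h. They were then exposed to serially diluted compound in serum-free DMEM for 2 h at 37 °C and lysed with shaking for 20 min. Phospho-eIF4E Ser209 was read by AlphaScreen SureFire with 2 h acceptor and 2 h donor steps at room temperature. Dose response was run in triplicate.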

[5] = tested on: K562; assay: Antiproliferative activity against human K562 cells over expressing eIF4E after 48 hrs by Cell-Titer-Glo luminescent cell viability assay; format: functional; details: K562, 48 h
In short: (§1)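 Cells seeded at 5000 per well in growth medium, exposed to serial doses from 0.003 μM to 50 μM for 48 h at 37 °C, 5% CO2. Viability was read by CellTiter-Glo luminescence and GI50 taken from the dose-response curve. Dose response was run in triplicate and the curve repeated twice. K562 eIF4E-overexpressing cells were cultured in RPMI with 10% FBS.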

[6] = target: Tyrosine-protein kinase ABL1 (Homo sapiens, UniProt P00519, T315I); assay: Inhibition of full length human recombinant N-terminal His-tagged ABL (2 to 1130 residues) T315I mutant expressed in baculovirus expression system using FL-peptide 2 substrate preincubated for 10 mins followed by substrate addition measured after 60 mins by mobility shift assay
In short: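 Buffer is 100 mM HEPES pH 7.5, 10 mM MgCl2, 0.004% Tween 20, 1 mM DTT, 0.003% Brij L23. Enzyme and compound sit 10 min before ATP/substrate is added. The reaction runs 60 min at room temperature, is stopped with 10 mM EDTA, and is read by mobility shift.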

[7] = target: Cytochrome P450 3A4 (Homo sapiens, UniProt P08684); assay: Inhibition of CYP3A4 (unknown origin); format: ADME
[8] = Thermodynamic solubility in pH 4 pION buffer at 500 uM incubated for 18 hrs by UV-spectrophotometry; format: physicochemical; details: read-out: Therm_solubility
[9] = Permeability of compound by PAMPA; format: ADME; details: read-out: permeability
[10] = target: Cytochrome P450 2D6 (Homo sapiens, UniProt P10635); assay: Inhibition of CYP2D6 (unknown origin); format: ADME
[11] = tested on: K562; assay: Antitumor activity against human K562 cells over expressing eIF4E xenografted in NOD-SCID mouse assessed as tumor growth inhibition at 200 mg/kg, po qd administered through oral gavage for 14 days relative to control; format: functional; details: 336 h, read-out: TGI
In short: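 Female SCID mice, 7-10 weeks old, received 1 x 10^7 K562 eIF4E-overexpressing cells subcutaneously. At tumor volumes of 75-245 mm³ (w²×l/2) mice were randomized and gavaged once daily for 14 days at 10 mL/kg.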

[12] = Antiproliferative activity against human KCL22 cells after 48 hrs by Cell-Titer-Glo luminescent cell viability assay; format: functional; details: KCL-22, 48 h
[13] = Antiproliferative activity against human JURL-MK1 cells after 48 hrs by Cell-Titer-Glo luminescent cell viability assay; format: functional; details: JURL-MK1, 48 h
[14] = tested on: K562; assay: Antiproliferative activity against human K562 cells after 48 hrs by Cell-Titer-Glo luminescent cell viability assay; format: functional; details: K562, 48 h; in short: as §1
[15] = Antiproliferative activity against human BV173 cells after 48 hrs by Cell-Titer-Glo luminescent cell viability assay; format: functional; details: BV-173, 48 h; in short: as §1
[16] = Antiproliferative activity against human EM2 cells after 48 hrs by Cell-Titer-Glo luminescent cell viability assay; format: functional; details: EM-2, 48 h; in short: as §1
[17] = Thermodynamic solubility in pH 7 pION buffer at 500 uM incubated for 18 hrs by UV-spectrophotometry; format: physicochemical; details: read-out: Therm_solubility

Sequence of Cytochrome P450 2D6 (P10635 whole entry): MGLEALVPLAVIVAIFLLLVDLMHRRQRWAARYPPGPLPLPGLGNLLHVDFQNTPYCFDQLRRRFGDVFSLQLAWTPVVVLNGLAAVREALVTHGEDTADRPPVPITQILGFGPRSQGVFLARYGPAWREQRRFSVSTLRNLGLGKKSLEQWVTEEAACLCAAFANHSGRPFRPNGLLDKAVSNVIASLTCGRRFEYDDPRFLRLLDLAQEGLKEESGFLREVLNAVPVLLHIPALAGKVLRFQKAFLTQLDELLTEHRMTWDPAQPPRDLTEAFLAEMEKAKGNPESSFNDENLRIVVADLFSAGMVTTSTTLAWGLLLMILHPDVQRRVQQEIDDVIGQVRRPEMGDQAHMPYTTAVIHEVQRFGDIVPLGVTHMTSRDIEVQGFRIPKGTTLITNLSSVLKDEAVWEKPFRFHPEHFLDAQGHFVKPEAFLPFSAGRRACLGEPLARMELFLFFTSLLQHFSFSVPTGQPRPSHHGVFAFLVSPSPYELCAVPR
Sequence of Cytochrome P450 3A4 (P08684 whole entry): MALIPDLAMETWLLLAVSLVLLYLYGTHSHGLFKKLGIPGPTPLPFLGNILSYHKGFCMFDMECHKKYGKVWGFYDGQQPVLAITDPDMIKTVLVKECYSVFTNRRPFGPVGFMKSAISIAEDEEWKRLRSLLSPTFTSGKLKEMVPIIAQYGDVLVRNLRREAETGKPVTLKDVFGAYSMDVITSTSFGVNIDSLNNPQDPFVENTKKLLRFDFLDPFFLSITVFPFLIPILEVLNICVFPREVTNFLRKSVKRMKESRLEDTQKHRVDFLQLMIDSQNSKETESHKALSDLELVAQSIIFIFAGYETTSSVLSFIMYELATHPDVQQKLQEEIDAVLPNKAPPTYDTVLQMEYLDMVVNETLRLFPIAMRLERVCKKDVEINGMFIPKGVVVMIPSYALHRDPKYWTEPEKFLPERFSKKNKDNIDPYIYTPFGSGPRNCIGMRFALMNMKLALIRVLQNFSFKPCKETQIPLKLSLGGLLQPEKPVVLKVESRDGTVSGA
Sequence of MAP kinase-interacting serine/threonine-protein kinase 1 (Q9BUB5 whole entry, the tested form may be a part): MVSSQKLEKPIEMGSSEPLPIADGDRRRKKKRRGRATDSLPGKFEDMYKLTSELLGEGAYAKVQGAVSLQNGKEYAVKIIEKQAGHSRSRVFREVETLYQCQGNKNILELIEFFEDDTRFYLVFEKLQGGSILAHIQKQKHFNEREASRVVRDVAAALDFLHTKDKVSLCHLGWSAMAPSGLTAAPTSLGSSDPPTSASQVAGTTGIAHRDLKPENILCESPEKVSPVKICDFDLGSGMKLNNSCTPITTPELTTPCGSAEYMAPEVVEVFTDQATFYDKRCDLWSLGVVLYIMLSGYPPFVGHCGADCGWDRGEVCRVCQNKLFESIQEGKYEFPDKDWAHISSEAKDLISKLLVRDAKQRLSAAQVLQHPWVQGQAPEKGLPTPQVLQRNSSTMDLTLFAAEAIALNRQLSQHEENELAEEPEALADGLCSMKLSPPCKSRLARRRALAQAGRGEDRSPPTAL
Sequence of MAP kinase-interacting serine/threonine-protein kinase 2 (Q9HBH9 whole entry, the tested form may be a part): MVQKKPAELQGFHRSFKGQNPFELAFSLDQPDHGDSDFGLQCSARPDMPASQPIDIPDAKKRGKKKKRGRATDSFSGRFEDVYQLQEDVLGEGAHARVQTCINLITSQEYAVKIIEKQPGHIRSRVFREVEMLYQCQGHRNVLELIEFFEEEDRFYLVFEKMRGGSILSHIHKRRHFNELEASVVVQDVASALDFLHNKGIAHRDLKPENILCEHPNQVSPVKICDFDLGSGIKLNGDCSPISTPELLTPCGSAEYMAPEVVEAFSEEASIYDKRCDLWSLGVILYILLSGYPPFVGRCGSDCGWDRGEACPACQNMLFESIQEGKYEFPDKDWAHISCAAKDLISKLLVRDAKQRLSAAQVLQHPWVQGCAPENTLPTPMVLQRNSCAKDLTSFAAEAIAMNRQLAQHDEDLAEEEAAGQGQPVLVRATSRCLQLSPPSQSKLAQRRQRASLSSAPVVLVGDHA

CCN1CCN(Cc2ccc(NC(=O)Cc3ccc(Oc4ccnc(NC)c4)cc3)cc2C(F)(F)F)CC1
IC50 [1]: 370 nM | IC50 [2]: 580 nM | IC50 [3]: 8 nM

CCN1CCN(Cc2ccc(NC(=O)COc3ccc(-c4cccnc4)cc3)cc2C2CC2)CC1
IC50 [1]: > 10000 nM | IC50 [2]: > 10000 nM | IC50 [3]: 130 nM

CCN1CCN(Cc2ccc(NC(=O)CNc3ccc(-c4cccnc4)cc3)cc2C(F)(F)F)CC1
IC50 [1]: 350 nM | IC50 [2]: > 10000 nM | IC50 [3]: 11 nM

CCN1CCN(Cc2ccc(NC(=O)COc3ccc(-c4ccncc4)cc3)cc2C(F)(F)F)CC1
IC50 [1]: > 10000 nM | IC50 [2]: > 10000 nM | IC50 [3]: 1910 nM

CCN1CCN(Cc2ccc(NC(=O)Cc3ccc(Oc4ccncc4)cc3)cc2C(F)(F)F)CC1
IC50 [1]: 540 nM | IC50 [2]: 3880 nM | IC50 [3]: 10 nM

CCN1CCN(Cc2ccc(NC(=O)COc3ccc(-c4ccc(NC(C)=O)nc4)cc3)cc2C(F)(F)F)CC1
IC50 [1]: 5680 nM | IC50 [2]: 390 nM | IC50 [4]: 680 nM | GI50 [5]: 100 nM | IC50 [3]: 33 nM | IC50 [6]: 170 nM

O=C(COc1ccc(-c2cccnc2)cc1)Nc1ccc(CN2CCNCC2)c(C(F)(F)F)c1
IC50 [1]: 350 nM | IC50 [2]: > 10000 nM | IC50 [3]: 12 nM

CCN1CCC(Cc2ccc(NC(=O)COc3ccc(-c4cccnc4)cc3)cc2C(F)(F)F)CC1
IC50 [1]: > 10000 nM | IC50 [2]: > 10000 nM | IC50 [3]: > 10000 nM

CC(=O)Nc1ccc(-c2ccc(NCC(=O)Nc3ccc(CN4CCNCC4)c(C(F)(F)F)c3)cc2)cn1
IC50 [7]: 2400 nM | IC50 [1]: 3920 nM | solubility thermodynamic at 18 h, 500 µM [8]: 132 µg/mL (≈ 250 µM) | IC50 [2]: 880 nM | IC50 [4]: 200 nM | GI50 [5]: 400 nM | Papp [9]: 1.13 ×10⁻⁶ cm/s | IC50 [3]: 32 nM | IC50 [10]: > 20000 nM | IC50 [6]: 240 nM

CCN1CCN(Cc2ccc(NC(=O)C(C)Oc3ccc(-c4cccnc4)cc3)cc2C(F)(F)F)CC1 (configuration not stated)
IC50 [1]: > 10000 nM | IC50 [2]: > 10000 nM | IC50 [3]: > 10000 nM

Cc1ccc(NC(=O)c2ccc(CN3CCN(C)CC3)cc2)cc1Nc1nccc(-c2cccnc2)n1 [IMATINIB]
inhibition in vivo at 200 mg/kg [11]: 57% | GI50 [12]: 430 nM | GI50 [13]: 60 nM | GI50 [14]: 200 nM | GI50 [15]: 100 nM | GI50 [16]: 260 nM

O=C(CNc1ccc(-c2ccc(NC(=O)C3CC3)nc2)cc1)Nc1ccc(CN2CCNCC2)c(C(F)(F)F)c1
IC50 [7]: 1100 nM | IC50 [1]: 510 nM | solubility thermodynamic at 18 h, 500 µM [8]: 109 µg/mL (≈ 197 µM) | IC50 [2]: 210 nM | IC50 [4]: 320 nM | GI50 [5]: 80 nM | Papp [9]: 5.53 ×10⁻⁶ cm/s | IC50 [3]: 8 nM | IC50 [10]: > 20000 nM | IC50 [6]: 100 nM

CCN1CCN(Cc2ccc(NC(=O)CNc3ccc(-c4ccc(NC(C)=O)nc4)cc3)cc2C(F)(F)F)CC1
IC50 [7]: 3200 nM | solubility thermodynamic at 18 h, 500 µM [17]: 0.6 µg/mL (≈ 1.08 µM) | IC50 [1]: 5980 nM | IC50 [2]: 380 nM | IC50 [4]: 320 nM | GI50 [5]: 340 nM | Papp [9]: 26.2 ×10⁻⁶ cm/s | IC50 [3]: 44 nM | IC50 [10]: > 20000 nM | IC50 [6]: 90 nM

CC(C)C(=O)Nc1ccc(-c2ccc(NCC(=O)Nc3ccc(CN4CCNCC4)c(C(F)(F)F)c3)cc2)cn1
IC50 [1]: 7700 nM | IC50 [2]: > 10000 nM | IC50 [4]: 860 nM | GI50 [5]: 3300 nM | IC50 [3]: 130 nM | IC50 [6]: > 10000 nM

CCN1CCN(Cc2ccc(CC(=O)Nc3ccc(Oc4cc(NC)ncn4)cc3)cc2C(F)(F)F)CC1
IC50 [1]: > 10000 nM | IC50 [2]: > 10000 nM | IC50 [3]: 760 nM

CCC1CCN(Cc2ccc(NC(=O)COc3ccc(-c4cccnc4)cc3)cc2C(F)(F)F)CC1
IC50 [1]: 4510 nM | IC50 [2]: > 10000 nM | IC50 [3]: 82 nM

CCN1CCN(Cc2ccc(NC(=O)COc3ccc(-c4ccccn4)cc3)cc2C(F)(F)F)CC1
IC50 [1]: > 10000 nM | IC50 [2]: > 10000 nM | IC50 [3]: > 10000 nM

CCN1CCN(Cc2ccc(NC(=O)Cc3ccc(Oc4cc(NC)ncn4)cc3)cc2C(F)(F)F)CC1
IC50 [1]: 3690 nM | IC50 [2]: > 10000 nM | IC50 [3]: 22 nM

CCN1CCN(Cc2ccc(NC(=O)COc3ccc(-c4ccc(C(=O)NC)nc4)cc3)cc2C(F)(F)F)CC1
IC50 [1]: > 10000 nM | IC50 [2]: > 10000 nM | IC50 [3]: 6860 nM

CCN1CCN(Cc2ccc(NC(=O)COc3ccc(-c4cccnc4)cc3)cc2C(F)(F)F)CC1
IC50 [1]: 570 nM | IC50 [2]: > 10000 nM | IC50 [4]: 98 nM | GI50 [5]: > 10000 nM | IC50 [3]: 14 nM
